HCV core dimer: inhibitors of HCV core protein dimerization, primary screen, biochemical, TR-FRET, high-throughput; TR-FRET GST/Flag-core106 dimerization, 1536-well; inhibition, % at 5 µM; hit rate 0.33% among 300,000;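 active = inhibition above the mean of all tested compounds plus 3 SD, set per screening campaign, cut at about 45% in these data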
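Assay system – GST-tagged and Flag-tagged HCV core protein residues 1-106 · Quantity – core106 proteins, GST 13.5 nM and Flag 17 nM · Benchmarks – unlabelled core106 and no-GST-core106 wells · Read-out basis – percent inhibition of core106 dimerization signal · Detection – time-resolved FRET, ex 340 nm, em 617 and 671 nm · Schedule – 4 h at 22.5 °C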
M18AAP inhibitor: PfM18AAP inhibitors, malaria aminopeptidase, primary screen, biochemical, QFRET, recombinant enzyme | M18 aspartyl aminopeptidase (Plasmodium falciparum 3D7) | H-Glu-NHMec fluorogenic cleavage | inhibition, % at 7.35 µM | hit rate 1.2% among 290,000 | AID 1822, 2009;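 active = inhibition above the campaign mean inhibition over all tested compounds plus 3 SD, cut at about 28% in these data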;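 also: 0% = plate median of test compound wells and 100% = 2 mM ZnCl2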
HCV NS3 hel inh: inhibitors of HCV NS3 helicase, primary screen, biochemical, Cy5 molecular beacon fluorescence; NS3 helicase DNA unwinding; inhibition, % at 10.9 µM; hit rate 0.56% among 290,000; AID 1800, 2009;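 active = inhibition above the mean of all tested compounds plus 3 SD, set per campaign, cut at about 35% in these data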;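 also: 0% = DMSO wells and 100% = thioflavine S control wells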
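System: Hepatitis C virus NS3 helicase domain fragment enzyme | Reagent: Annealed dual-labelled DNA beacon duplex, ATP-started | Compound dosing: 10.9 µM single point, 0.8% DMSO | Incubation: 1 h reaction at 25 °C, ATP-initiated | Technique: Cy5 fluorescence | Evaluation: Percent inhibition from t60/t0 fluorescence ratio | Benchmarks: Low DMSO, high thioflavine S at 110 µM | Replication: Singlicate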
EBNA-1 inhibitor: EBNA-1 DNA-binding inhibitors, primary screen, biochemical, fluorescence polarization; inhibition, % at 14.8 µM; hit rate 0.34% among 300,000; AID 1950, 2009; in the data active = inhibition above about 28%
ZTA DNA inh: blocks Epstein-Barr virus ZTA, an EBNA-1 counter-screen. P03206. ZTA-DNA binding, fluorescence polarization. inhibition, % at 11 µM. hit rate 0.15% among 320,000. AID 2234; in the data active = inhibition above about 33%
Target sequence (P03206 whole entry, looked up): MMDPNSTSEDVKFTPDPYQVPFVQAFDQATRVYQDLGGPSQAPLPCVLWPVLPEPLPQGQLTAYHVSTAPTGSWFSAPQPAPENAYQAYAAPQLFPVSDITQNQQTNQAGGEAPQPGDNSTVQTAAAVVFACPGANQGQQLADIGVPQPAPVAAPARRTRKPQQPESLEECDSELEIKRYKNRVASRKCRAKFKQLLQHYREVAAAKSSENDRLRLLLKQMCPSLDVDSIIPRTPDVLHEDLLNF
ALR H2O2 inh: inhibitors of human ALR sulfhydryl oxidase, primary screen, biochemical, H2O2 detection, HRP-luminol luminescence, single point; inhibition, % (concentration not given with the values); purified ALR, DTT oxidation; hit rate 3.8% among 290,000; FAD-linked sulfhydryl oxidase ALR (Homo sapiens), P55789;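 active = mean replicate inhibition above about 79%, with every replicate also reaching it, limit read from the data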
Target sequence (P55789 whole entry, looked up): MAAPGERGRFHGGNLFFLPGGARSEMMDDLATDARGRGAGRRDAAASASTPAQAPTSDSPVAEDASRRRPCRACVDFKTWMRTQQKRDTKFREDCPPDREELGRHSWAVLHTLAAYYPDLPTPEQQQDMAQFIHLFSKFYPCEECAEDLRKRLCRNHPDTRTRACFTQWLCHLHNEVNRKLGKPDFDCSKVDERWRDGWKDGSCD
* hit, by the source's call; ? = inconclusive; · = not tested or not shown. Only some compounds are listed: those with a hit (about 5.2% of all), similar ones and a draw of the others.

SMILES | HCV core dimer | M18AAP inhibitor | HCV NS3 hel inh | EBNA-1 inhibitor | ZTA DNA inh | ALR H2O2 inh
O=C(CN1C(=O)/C(=C/c2cccc(Br)c2)SC1=S)NC1=NCCS1 | 50* | 10 | 14 | 25 | 8 | -3
O=C(Nc1nc(=O)c2ccccc2s1)c1ccc(Cl)cc1 | 34 | 30* | 7 | -5 | 4 | -4
CC(Nc1ccc(Br)cn1)c1cc(Cl)ccc1O (stereo not drawn) | · | 3 | -21 | · | · | ·
COc1ccc(NC(=O)CNS(=O)(=O)c2ccc3nc(C)sc3c2)c(OC)c1 | 0 | 6 | 7 | 8 | 12 | 99*
CCOC(=O)c1[nH]c2ccc(OC)cc2c1N=CN(C)C | -1 | 0 | -2 | 2 | -15 | 98*
O=C1CSC(c2ccc([N+](=O)[O-])cc2)N1Cc1ccccc1 (stereo not drawn) | · | -4 | -5 | · | · | -14
COc1ccccc1NC(=O)c1ccc2[nH]c(C)c(C)c2c1 | -2 | -8 | -11 | 18 | 12 | 87*
COc1ccc(/C=N/N2CCN(C)CC2)cc1O | 1 | 7 | 2 | 3 | 15 | 99*
CCc1c(O)nc(SCC(=O)Nc2ccccc2C)n(-c2ccc(C)cc2)c1=O | 2 | -2 | -2 | -4 | 2 | ?
CCN(CC)CCn1c2c(c(SCC(=O)Nc3nccs3)nc1=O)CCCC2 | -4 | · | · | 3 | 1 | 98*
COc1ccccc1CNC(=O)C(CCSC)NC(=O)c1cccc(S(=O)(=O)N2CCOCC2)c1 (stereo not drawn) | · | · | · | · | · | -8
CCOc1ccc(N(CC(=O)NCC2CCCO2)S(=O)(=O)c2ccc(SC)cc2)cc1 (stereo not drawn) | 0 | -6 | -1 | 5 | -15 | -7
CC(C)c1ccc(/C=N/Nc2ccc(C(=O)O)cc2)cc1 | -11 | 1 | 16 | 14 | 8 | 98*
CCCCSCCCNC(=O)CS(=O)Cc1nc(-c2cccc(C)c2)oc1C (stereo not drawn) | 3 | 3 | -2 | 2 | 6 | 99*
COc1ccc2[nH]c(C(=O)O)c(CCNC(=O)/C=C/c3ccc(O)c(OC)c3)c2c1 | 2 | -6 | -1 | 9 | 13 | 74
COC(=O)c1sc(NC(=S)NNC(=O)c2c(Br)c(C)nn2C)c(C(=O)OC)c1C | 10 | 12 | -21 | 8 | 14 | 63
COc1cc(/C=N/n2c(-c3n[nH]c4c3CCC4)n[nH]c2=S)ccc1O | 0 | 17 | 2 | -6 | -12 | 99*
Cc1ccccc1NCCC(=O)Nc1ccc(F)cc1 | -8 | 2 | -5 | 1 | -12 | 99*
O=C(Nc1ccnn1C1CCN(C2CCOCC2)CC1)c1cccc(F)c1 | -3 | -8 | -3 | 6 | 9 | -4
O=C1c2cccc(OCC(=O)N3CCCc4ccccc43)c2CCN1Cc1cccnc1 | 0 | 0 | -4 | -5 | 4 | 0
C/C(=N\NC(=O)c1ccc(O)cc1)c1ccc2c(c1)Nc1ccccc1S2 | -47 | 2 | 2 | 6 | -9 | 99*
CC1CCc2c(C(=O)Nc3ccc(OC(F)(F)F)cc3)csc2C1 (stereo not drawn) | -4 | 0 | -14 | -6 | -2 | -10
Cc1nn(-c2ccccc2)c(C)c1C(=O)OC/C(O)=C(\C#N)c1nc2ccccc2[nH]1 | 67* | -2 | -9 | 16 | 6 | -58
Cc1ccc(N=Cc2c(O)n(-c3ccc4c(c3)OCO4)c(=O)c3ccccc23)cc1 | 62* | 4 | 19 | -1 | -8 | 4
Cc1cc(C)c2c(c1)C1C=CCC1C(c1ccc(S(=O)(=O)N3CCOCC3)cc1)N2 (stereo not drawn) | 63* | -3 | 7 | 5 | -10 | 0
SMILES | HCV core dimer | M18AAP inhibitor | HCV NS3 hel inh | EBNA-1 inhibitor | ZTA DNA inh | ALR H2O2 inh
O=C(NCCCO)c1ccc2nc(-c3ccco3)c(-c3ccco3)nc2c1 | · | 29* | 0 | · | · | ·
CCOc1ccc(S(=O)(=O)NCCC(=O)N2CCN(c3ccccc3O)CC2)cc1 | 3 | · | · | -1 | 3 | 98*
Cc1ccc(-c2cc(C(=O)Nc3ccccc3C)c3ccccc3n2)o1 | 64* | -6 | 1 | 3 | 6 | 6
COc1cccc(NC(=O)CSc2nc(C)cs2)c1 | -4 | -5 | -1 | -6 | 11 | -1
COc1ccccc1OCC(=O)Sc1ccc(C)cc1 | -4 | 0 | 2 | -8 | -7 | 98*
CS(=O)(=O)c1ccc(Cl)c(NC(=O)CSc2nnc(C3CC3)n2C2CC2)c1 | · | · | · | · | 0 | -7

High-throughput results from PubChem BioAssay.
